# Source: ChEMBL document CHEMBL4765302, “Design, synthesis and biological evaluation of novel histone deacetylase1/2 (HDAC1/2) and cyclin-dependent Kinase2 (CDK2) dual inhibitors against malignant cancer” (Eur J Med Chem, 2020)
# What was measured:
# A-375 [1] = test: Induction of apoptosis in human A-375 cells assessed as late apoptotic cells at 2 uM incubated for 48 hrs by annexin V-FITC and PI staining based flow cytometry (reference value: 2.24 %); format: functional
# A-375 [2] = test: Induction of apoptosis in human A-375 cells assessed as early apoptotic cells at 2 uM incubated for 48 hrs by annexin V-FITC and PI staining based flow cytometry (reference value: 1.34 %); format: functional
# A-375 [3] = test: Induction of apoptosis in human A-375 cells assessed as necrotic cells at 2 uM incubated for 48 hrs by annexin V-FITC and PI staining based flow cytometry (reference value: 0.139 %); format: functional
# NCI-H460 [4] = test: Antiproliferative activity against human H460 cells assessed as reduction in cell growth at 2 uM incubated for 72 hrs by CCK-8 assay relative to control; format: functional
# HCT-116 [5] = test: Induction of apoptosis in human HCT-116 cells assessed as early apoptotic cells at 2 uM incubated for 48 hrs by annexin V-FITC and PI staining based flow cytometry (reference value: 4.14 %); format: functional
# A-375 [6] = test: Induction of apoptosis in human A-375 cells assessed as viable cells at 2 uM incubated for 48 hrs by annexin V-FITC and PI staining based flow cytometry (reference value: 96.3 %); format: functional; settings: read-out: Activity
# NCI-H460 [7] = test: Induction of apoptosis in human NCI-H460 cells assessed as necrotic cells at 2 uM incubated for 48 hrs by annexin V-FITC and PI staining based flow cytometry (reference value: 0.632 %); format: functional
# Histone deacetylase 2 = Histone deacetylase 2 (Homo sapiens, UniProt Q92769); test: Inhibition of recombinant human HDAC2 using FLUOR-DE-LYS-Green as substrate incubated for 10 mins followed by substrate addition and measured after 30 mins by fluorescence based assay
# Histone deacetylase 2, sequence (Q92769 whole entry): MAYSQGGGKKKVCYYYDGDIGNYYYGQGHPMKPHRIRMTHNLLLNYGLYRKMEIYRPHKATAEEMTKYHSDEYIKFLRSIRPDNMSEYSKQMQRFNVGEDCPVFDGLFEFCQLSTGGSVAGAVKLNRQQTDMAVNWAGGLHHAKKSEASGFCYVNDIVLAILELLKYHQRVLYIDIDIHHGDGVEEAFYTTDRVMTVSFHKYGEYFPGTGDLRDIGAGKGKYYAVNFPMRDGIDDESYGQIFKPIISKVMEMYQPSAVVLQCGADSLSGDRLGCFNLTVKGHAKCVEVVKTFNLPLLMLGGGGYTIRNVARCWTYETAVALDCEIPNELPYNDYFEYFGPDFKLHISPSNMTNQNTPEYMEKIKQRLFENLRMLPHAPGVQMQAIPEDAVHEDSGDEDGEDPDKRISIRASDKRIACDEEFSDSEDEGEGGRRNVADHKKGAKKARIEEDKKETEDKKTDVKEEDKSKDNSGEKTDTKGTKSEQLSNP
# Outline: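 IC50 values reported as means of at least two separate determinations, expressed as mean ±SD.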
# HCT-116 [8] = test: Induction of apoptosis in human HCT-116 cells assessed as late apoptotic cells at 2 uM incubated for 48 hrs by annexin V-FITC and PI staining based flow cytometry (reference value: 1.88 %); format: functional
# HeLa [9] = test: Induction of apoptosis in human HeLa cells assessed as early apoptotic cells at 2 uM incubated for 48 hrs by annexin V-FITC and PI staining based flow cytometry (reference value: 0.528 %); format: functional
# NCI-H460 [10] = test: Induction of apoptosis in human NCI-H460 cells assessed as early apoptotic cells at 2 uM incubated for 48 hrs by annexin V-FITC and PI staining based flow cytometry (reference value: 2.88 %); format: functional
# HCT-116 [11] = test: Induction of apoptosis in human HCT-116 cells assessed as viable cells at 2 uM incubated for 48 hrs by annexin V-FITC and PI staining based flow cytometry (reference value: 93.9 %); format: functional; settings: read-out: Activity
# NCI-H460 [12] = test: Antiproliferative activity against human H460 cells assessed as reduction in cell growth at 8 uM incubated for 72 hrs by CCK-8 assay relative to control; format: functional
# HepG2 [13] = test: Antiproliferative activity against human HepG2 cells assessed as reduction in cell growth at 2 uM incubated for 72 hrs by CCK-8 assay relative to control; format: functional
# A-375 [14] = test: Antiproliferative activity against human A-375 cells assessed as reduction in cell growth incubated for 72 hrs by CCK-8 assay; format: functional, cell-based; settings: A-375, 72 h
# Outline: (§1)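 IC50 by CCK-8 assay across five solid-tumour lines (HCT116, HepG2, H460, HeLa, A375). Run only for compounds chosen after the single-concentration screen, with CS055 and roscovitine as references.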
# HeLa [15] = test: Induction of apoptosis in human HeLa cells assessed as late apoptotic cells at 2 uM incubated for 48 hrs by annexin V-FITC and PI staining based flow cytometry (reference value: 0.870 %); format: functional
# HCT-116 [16] = test: Antiproliferative activity against human HCT-116 cells assessed as reduction in cell growth at 8 uM incubated for 72 hrs by CCK-8 assay relative to control; format: functional
# NCI-H460 [17] = test: Induction of apoptosis in human NCI-H460 cells assessed as viable cells at 2 uM incubated for 48 hrs by annexin V-FITC and PI staining based flow cytometry (reference value: 90.4 %); format: functional; settings: read-out: Activity
# HepG2 [18] = test: Antiproliferative activity against human HepG2 cells assessed as reduction in cell growth at 8 uM incubated for 72 hrs by CCK-8 assay relative to control; format: functional
# NCI-H460 [19] = test: Induction of apoptosis in human NCI-H460 cells assessed as late apoptotic cells at 2 uM incubated for 48 hrs by annexin V-FITC and PI staining based flow cytometry (reference value: 6.11 %); format: functional
# HCT-116 [20] = test: Antiproliferative activity against human HCT-116 cells assessed as reduction in cell growth incubated for 72 hrs by CCK-8 assay; format: functional, cell-based; settings: HCT-116, 72 h; outline: as §1
# HeLa [21] = test: Induction of apoptosis in human HeLa cells assessed as viable cells at 2 uM incubated for 48 hrs by annexin V-FITC and PI staining based flow cytometry (reference value: 98.5 %); format: functional; settings: read-out: Activity
# HCT-116 [22] = test: Induction of apoptosis in human HCT-116 cells assessed as necrotic cells at 2 uM incubated for 48 hrs by annexin V-FITC and PI staining based flow cytometry (reference value: 0.124 %); format: functional
# HepG2 [23] = test: Antiproliferative activity against human HepG2 cells assessed as reduction in cell growth incubated for 72 hrs by CCK-8 assay; format: functional, cell-based; settings: HepG2, 72 h; outline: as §1
# HeLa [24] = test: Induction of apoptosis in human HeLa cells assessed as necrotic cells at 2 uM incubated for 48 hrs by annexin V-FITC and PI staining based flow cytometry (reference value: 0.124 %); format: functional
# NCI-H460 [25] = test: Antiproliferative activity against human NCI-H460 cells assessed as reduction in cell growth incubated for 72 hrs by CCK-8 assay; format: functional, cell-based; settings: NCI-H460, 72 h; outline: as §1
# HCT-116 [26] = test: Antiproliferative activity against human HCT-116 cells assessed as reduction in cell growth at 2 uM incubated for 72 hrs by CCK-8 assay relative to control; format: functional
# HeLa [27] = test: Antiproliferative activity against human HeLa cells assessed as reduction in cell growth incubated for 72 hrs by CCK-8 assay; format: functional, cell-based; outline: as §1
# Histone deacetylase 1 = Histone deacetylase 1 (Homo sapiens, UniProt Q13547); test: Inhibition of recombinant human HDAC1 at 10 uM using SIRT1 as substrate incubated for 10 mins followed by substrate addition and measured after 30 mins by fluorescence based assay relative to control; settings: time 40.0 min
# Histone deacetylase 1, sequence (Q13547 whole entry): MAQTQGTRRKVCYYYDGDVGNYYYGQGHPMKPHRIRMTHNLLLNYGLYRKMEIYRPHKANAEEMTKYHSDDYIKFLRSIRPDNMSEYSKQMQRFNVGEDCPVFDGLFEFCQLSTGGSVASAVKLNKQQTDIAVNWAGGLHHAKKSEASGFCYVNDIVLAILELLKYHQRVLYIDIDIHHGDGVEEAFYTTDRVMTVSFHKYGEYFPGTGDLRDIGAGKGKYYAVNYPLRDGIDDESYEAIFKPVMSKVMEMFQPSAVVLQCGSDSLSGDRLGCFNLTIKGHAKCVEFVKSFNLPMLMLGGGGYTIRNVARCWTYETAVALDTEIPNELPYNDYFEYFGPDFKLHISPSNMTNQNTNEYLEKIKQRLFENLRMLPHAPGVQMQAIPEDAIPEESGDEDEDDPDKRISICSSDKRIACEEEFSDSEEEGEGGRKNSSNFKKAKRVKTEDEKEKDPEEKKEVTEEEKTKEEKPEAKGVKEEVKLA
# Outline: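 Enzyme inhibition of HDAC1 measured at a single concentration of 10 µM, tested alongside the cell-growth screen.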
Compound,Activity (A-375 [1]) [%],Activity (A-375 [2]) [%],Activity (A-375 [3]) [%],inhibition at 2 µM (NCI-H460 [4]) [%],Activity (HCT-116 [5]) [%],viability at 2 µM (A-375 [6]) [%],Activity (NCI-H460 [7]) [%],Activity (HCT-116 [8]) [%],Activity (HeLa [9]) [%],inhibition at 8 µM (NCI-H460 [12]) [%],inhibition at 2 µM (HepG2 [13]) [%],IC50 (A-375 [14]) [µM],inhibition at 8 µM (HCT-116 [16]) [%],inhibition at 8 µM (HepG2 [18]) [%],IC50 (HCT-116 [20]) [µM],IC50 (HepG2 [23]) [µM],IC50 (NCI-H460 [25]) [µM],inhibition at 2 µM (HCT-116 [26]) [%],IC50 (HeLa [27]) [µM],inhibition (Histone deacetylase 1) [%],other results
Nc1ccc(F)cc1NC(=O)c1ccc(CNC(=O)/C=C/c2cccnc2)cc1,49.5,14.2,1.73,1.73,54.6,34.5,0.543,3.12,0.555,38.2,8.36,6.72,73.4,40.6,1.49,11.7,13.3,65.7,11,,IC50 (Histone deacetylase 2): 0.0665 µM; Activity (NCI-H460 [10]): 14.7%; viability at 2 µM (HCT-116 [11]): 41.3%; Activity (HeLa [15]): 1.04%; viability at 2 µM (NCI-H460 [17]): 69.6%; Activity (NCI-H460 [19]): 15.1%; viability at 2 µM (HeLa [21]): 98.3%; Activity (HCT-116 [22]): 0.985%; Activity (HeLa [24]): 0.103%
Nc1ccccc1NC(=O)c1ccc(Cn2cnc3c(N4CCOCC4)nc(Cl)nc32)cc1,,,,5.05,,,,,,47,56.9,2.68,80.7,71.3,0.45,2.82,6.09,77.7,2.03,93.2,
CC(C)n1cnc2c(NCc3ccc(C(=O)Nc4ccccc4N)cc3)nc(Cl)nc21,,,,54.1,,,,,,80.5,63.8,2.17,76,74.4,0.8,3.32,3.41,73.2,2.13,89.7,
Nc1ccccc1NC(=O)c1ccc(Cn2cnc3c(Nc4ccccc4)nc(Cl)nc32)cc1,,,,42.7,,,,,,77.8,49.6,2.8,83.5,74.8,1.07,4.18,5.74,71.4,2.92,84,
Nc1ccccc1NC(=O)c1ccc(Cn2cnc3c(NCc4ccccc4)nc(Cl)nc32)cc1,,,,44.7,,,,,,61.2,7.55,5.83,78.3,62.8,1.06,7.72,11.2,68.3,6.77,76,
CC[C@H](CO)Nc1nc(NCc2ccccc2)c2ncn(C(C)C)c2n1 [SELICICLIB],42.3,7.03,0.189,7.73,83.9,50.5,3.09,4.24,4.04,15.6,12,11.8,29.1,22.1,6.76,8.53,11.9,23.5,11.2,,Activity (NCI-H460 [10]): 14%; viability at 2 µM (HCT-116 [11]): 11.6%; Activity (HeLa [15]): 7.16%; viability at 2 µM (NCI-H460 [17]): 47%; Activity (NCI-H460 [19]): 36%; viability at 2 µM (HeLa [21]): 88.4%; Activity (HCT-116 [22]): 0.24%; Activity (HeLa [24]): 0.424%
